Results on eleven molecules are retold here after ChEMBL document CHEMBL4261490, “Exploring the links between peptoid antibacterial activity and toxicity” (Medchemcomm, 2017).

The nature of data set [1]: Selectivity index, ratio of ED50 for human HepG2 cells to MIC for Staphylococcus epidermidis clinical isolate. It is filed as toxicity. The conditions noted are these: read-out: Selectivity Index.
Data set [2] in a line: Selectivity index, ratio of ED50 for human HepG2 cells to MIC for Pseudomonas aeruginosa PAO1 ATCC 15692. Particulars: read-out: Selectivity Index. Format: toxicity.
The subject of another data set is Pseudomonas aeruginosa. The data set can be described thus: Antibacterial activity against Pseudomonas aeruginosa PAO1 ATCC 15692 incubated for 16 hrs under shaking condition. Format: functional. Particulars: PAO1 ATCC 15692, 16 h. The gist of the method:
(§1)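 Broth microdilution (Andrews method) in Iso-sensitest broth. Overnight cultures are adjusted to A650 0.07 (0.5 McFarland) and diluted ten-fold. Compounds come from 5 mM DMSO stocks, 2-fold serially diluted, final 2–100 μM in a 1:1 inoculum:compound mix. Incubation is 37 °C for 16 h with shaking. MIC is the lowest concentration giving complete growth inhibition, read by absorbance; triplicate.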

A short description of data set [3]: Selectivity index, ratio of ED50 for human HaCaT cells to MIC for Pseudomonas aeruginosa PAO1 ATCC 15692. Format: toxicity. Particulars: read-out: Selectivity Index.
The nature of data set [4]: Selectivity index, ratio of ED50 for human HepG2 cells to MIC for Escherichia coli K-12 W3110 ATCC 27325. Format: toxicity. Particulars: read-out: Selectivity Index.
Data set [5] can be described thus: Selectivity index, ratio of ED50 for human HaCaT cells to MIC for Escherichia coli K-12 W3110 ATCC 27325. Format: toxicity. Particulars: read-out: Selectivity Index.
Data set [6] in a line: Cytotoxicity against human HepG2 cells assessed as reduction in cell viability pretreated for 1 hr followed by DMEM addition measured after 24 hrs by alamar blue assay. Format: cell-based. The conditions noted are these: read-out: ED50. The essentials:
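HepG2 cells are kept in DMEM high glucose with 10% heat-inactivated FBS and 1% P/S at 37 °C, 5% CO2, and seeded at 2x10^4 cells/well one day ahead. They are exposed to compounds (100 to 3 µM, from 5 mM DMSO stocks) in 50 µL for 1 h. Medium is then added and cells incubated 24 h. alamarBlue is read after 2 h (Ex 560/Em 600). Triplicate on ≥2 occasions; ED50 from dose-response; DMSO negative control.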

Data set [7] in a line: Cytotoxicity against human HaCaT cells assessed as reduction in cell viability pretreated for 1 hr followed by DMEM addition measured after 24 hrs by alamar blue assay. The conditions noted are these: read-out: ED50. It is filed as cell-based. The essentials:
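HaCaT keratinocytes are grown in DMEM high glucose with 10% FBS and 1% P/S and seeded at 2x10^4 cells/well 24 h before treatment. Compound dilution series run 2–100 µM (5 mM DMSO stocks) in 50 µL for 1 h, then medium is added for 24 h at 37 °C, 5% CO2. alamarBlue is read after 1 h (Ex 540/Em 620). Triplicate, ≥2 occasions; ED50 from dose-response; amphotericin B positive control.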
On the technique in general: Alamar Blue is a resazurin reagent that responds to reducing activity.

For another data set, the system named is Staphylococcus aureus. The data set can be described thus: Antibacterial activity against Staphylococcus aureus 3R7089 strain Oxford/ATCC 9144 incubated for 16 hrs under shaking condition. The conditions noted are these: 3R7089 strain Oxford/ATCC 9144, 16 h. It is filed as functional. The essentials: as §1
Data set [8] has as its system Staphylococcus epidermidis. The data set can be described thus: Antibacterial activity against Staphylococcus epidermidis clinical isolate incubated for 16 hrs under shaking condition. Format: functional. The gist of the method:
as §1

A short description of data set [9]: Selectivity index, ratio of ED50 for human HaCaT cells to MIC for Staphylococcus epidermidis clinical isolate. The conditions noted are these: read-out: Selectivity Index. Format: toxicity.
A short description of data set [10]: Selectivity index, ratio of ED50 for human HepG2 cells to MIC for Staphylococcus aureus 3R7089 strain Oxford/ATCC 9144. Format: toxicity. Particulars: read-out: Selectivity Index.
Data set [11] can be described thus: Selectivity index, ratio of ED50 for human HaCaT cells to MIC for Staphylococcus aureus 3R7089 strain Oxford/ATCC 9144. It is filed as toxicity. Particulars: read-out: Selectivity Index.

Each structure is given as a SMILES string. Values after ≈ are worked out from the molar mass of the structure shown. Square brackets hold non-standard residues; d marks the D form. Peptide text beside a SMILES is read from it. Gly(Nα-4-Cl-benzyl) = O=C(O)CNCc1ccc(Cl)cc1; Gly(N-(CH2)6NH2) = NCCCCCCNCC(=O)O; Nspe = C[C@H](NCC(=O)O)c1ccccc1; NhArg = N=C(N)NCCCCNCC(=O)O; Nphe = O=C(O)CNCc1ccccc1; Nlys = NCCCCNCC(=O)O

By MIC is commonly meant the lowest concentration that inhibits growth of the organism. A low value points to greater potency. Regarding `C[C@@H](c1ccccc1)N(CC(N)=O)C(=O)CN(C(=O)CN(CCCCCCN)C(=O)CN(C(=O)CN(C(=O)CNCCCCCCN)[C@@H](C)c1ccccc1)[C@@H](C)c1ccccc1)[C@@H](C)c1ccccc1`, the selectivity ratio in data set [1] came to 4; in data set [2], 1; in data set [3], 1; in data set [4], 1; in data set [5], 1; in data set [9], 4. Also, the selectivity ratio in [10] and in data set [11] was 1 throughout. Also, the MIC against Pseudomonas aeruginosa was greater than 100 µM; in the data set with Staphylococcus aureus, greater than 100 µM; in [8], 25 µM (≈ 24.4 µg/mL). Besides, the CC50 at 24 h in [6] and in data set [7] was greater than 100 µM in each case.
As to `NCCCCNCC(=O)N(CC(=O)N(CC(=O)N(CCCCN)CC(=O)N(CC(=O)N(CC(=O)N(CCCCN)CC(=O)N(CC(=O)N(CC(N)=O)Cc1cccc(F)c1)Cc1cccc(F)c1)Cc1cccc(F)c1)Cc1cccc(F)c1)Cc1cccc(F)c1)Cc1cccc(F)c1`, the selectivity ratio in data set [1] was 22; in [2] it was 2; in data set [3] it was 3; in [4], 3; in data set [5], 5; in data set [9], 32. Further, the selectivity ratio in data set [10] was determined as 7; in data set [11], 11.
Regarding `NCCCCNCC(=O)N(CC(=O)N(CC(=O)N(CCCCN)CC(=O)N(CC(=O)N(CC(=O)N(CCCCN)CC(=O)N(CC(=O)N(CC(N)=O)Cc1ccccc1)Cc1ccccc1)Cc1ccccc1)Cc1ccccc1)Cc1ccccc1)Cc1ccccc1`, the selectivity ratio in [1] is 17; in data set [2], 1; in [3], 1; in [4], 2; in [5], 2; in data set [9] it was 17. The selectivity ratio in data set [10] and in [11] was 4 throughout. Besides, the MIC in the data set on Pseudomonas aeruginosa is greater than 100 µM. The CC50 at 24 h in [6] and in [7] was greater than 100 µM in each case.
On to `NCCCCNCC(=O)N(CC(=O)N(CC(=O)N(CCCCN)CC(=O)N(CC(=O)N(CC(=O)N(CCCCN)CC(=O)N(CC(=O)N(CC(=O)N(CCCCN)CC(=O)N(CC(=O)N(CC(N)=O)Cc1cccc(F)c1)Cc1cccc(F)c1)Cc1cccc(F)c1)Cc1cccc(F)c1)Cc1cccc(F)c1)Cc1cccc(F)c1)Cc1cccc(F)c1)Cc1cccc(F)c1`, for which the selectivity ratio in [1] amounted to 6; in data set [2], 1; in [3], 1; in data set [4] it was 1; in [5] it was 1; in data set [9] it was 8. In addition, the selectivity ratio in data set [10] came out at 3; in data set [11], 4.
On to `NCCCCCCNCC(=O)N(CC(=O)N(CC(=O)N(CCCCCCN)CC(=O)N(CC(=O)N(CC(N)=O)Cc1ccccc1)Cc1ccccc1)Cc1ccccc1)Cc1ccccc1` (H-[Gly(N-(CH2)6NH2)][Nphe][Nphe][Gly(N-(CH2)6NH2)][Nphe][Nphe]-NH2), for which the selectivity ratio in [1], in [2], in [3], in data set [4], in data set [5] and in data set [9] was 1 in each case. For the same molecule, the selectivity ratio in data set [10] and in data set [11] was 1 in each case. The MIC (against Pseudomonas aeruginosa; against Staphylococcus aureus; in data set [8]) was greater than 100 µM in each case. The CC50 at 24 h in [6] and in data set [7] was greater than 100 µM each time.
Take `C[C@@H](c1ccccc1)N(CC(N)=O)C(=O)CN(C(=O)CN(CCCCNC(=N)N)C(=O)CN(C(=O)CN(C(=O)CN(CCCCNC(=N)N)C(=O)CN(C(=O)CN(C(=O)CN(CCCCNC(=N)N)C(=O)CN(C(=O)CN(C(=O)CNCCCCNC(=N)N)[C@@H](C)c1ccccc1)[C@@H](C)c1ccccc1)[C@@H](C)c1ccccc1)[C@@H](C)c1ccccc1)[C@@H](C)c1ccccc1)[C@@H](C)c1ccccc1)[C@@H](C)c1ccccc1` (H-[NhArg][Nspe][Nspe][NhArg][Nspe][Nspe][NhArg][Nspe][Nspe][NhArg][Nspe][Nspe]-NH2): the selectivity ratio amounted to 12 in [1]; 1 in [2]; 2 in [3]; 2 in data set [4]; 3 in data set [5]; 20 in data set [9]. The selectivity ratio was determined as 12 in data set [10] and 20 in data set [11]. Also, the CC50 at 24 h in [7] is 20 µM.
On to `NCCCCNCC(=O)N(CC(=O)N(CC(=O)N(CCCCN)CC(=O)N(CC(=O)N(CC(=O)N(CCCCN)CC(=O)N(CC(=O)N(CC(N)=O)Cc1ccc(Cl)cc1)Cc1ccc(Cl)cc1)Cc1ccc(Cl)cc1)Cc1ccc(Cl)cc1)Cc1ccc(Cl)cc1)Cc1ccc(Cl)cc1` (H-[Nlys][Gly(Nα-4-Cl-benzyl)][Gly(Nα-4-Cl-benzyl)][Nlys][Gly(Nα-4-Cl-benzyl)][Gly(Nα-4-Cl-benzyl)][Nlys][Gly(Nα-4-Cl-benzyl)][Gly(Nα-4-Cl-benzyl)]-NH2), for which the selectivity ratio in data set [1] stood at 12; in data set [2], 1; in data set [3] it was 1; in [9], 11; in data set [10], 8; in [11], 7.
On to `CC(c1ccccc1)N(CC(=O)N(CCCCN)CC(=O)N(CC(=O)N(CC(=O)N(CCCCN)CC(=O)N(CC(=O)N(CC(N)=O)[C@@H](C)c1ccccc1)Cc1ccc(F)cc1)C(C)c1ccccc1)Cc1ccc(F)cc1)C(=O)CN(Cc1ccc(F)cc1)C(=O)CNCCCCN` (single isomer, unassigned), for which the selectivity ratio in data set [1] stood at 18; in [5] it was 2; in [9], 26; in data set [10] it was 12; in data set [11], 17. Also, the CC50 at 24 h in data set [6] amounted to 36 µM; in data set [7], 52 µM. For the same molecule, the MIC in the data set with Staphylococcus aureus worked out at 3 µM (≈ 4.14 µg/mL); in data set [8], 2 µM (≈ 2.76 µg/mL).
As to `CC(c1ccccc1)N(CC(=O)N(CCN)CC(=O)N(CC(=O)N(CC(=O)N(CCN)CC(=O)N(CC(=O)N(CC(N)=O)[C@@H](C)c1ccccc1)[C@@H](C)c1ccccc1)C(C)c1ccccc1)[C@@H](C)c1ccccc1)C(=O)CN(C(=O)CNCCN)C(C)c1ccccc1` (single isomer, unassigned), the selectivity ratio is 8 in data set [1]; 1 in [2]; 1 in data set [3]; 4 in [4]; 4 in data set [5]; 8 in data set [9]. Moreover, the selectivity ratio in data set [10] and in data set [11] was 50 throughout. For the same molecule, the MIC in the data set with Pseudomonas aeruginosa is greater than 100 µM; in the data set with Staphylococcus aureus, 2 µM (≈ 2.57 µg/mL). Besides, the CC50 at 24 h in data set [6] and in data set [7] was greater than 100 µM throughout.
Regarding `CC(c1ccccc1)N(CC(=O)N(CCCCN)CC(=O)N(CC(=O)N(CC(=O)N(CCCCN)CC(=O)N(CC(=O)N(CC(N)=O)[C@@H](C)c1ccccc1)[C@@H](C)c1ccccc1)Cc1ccc(F)cc1)Cc1ccc(F)cc1)C(=O)CN(C(=O)CNCCCCN)[C@@H](C)c1ccccc1` (single isomer, unassigned), the selectivity ratio in [1] was found to be 22; in data set [3], 3; in data set [4], 3; in data set [5], 5; in data set [9], 33; in data set [10], 14. The selectivity ratio in data set [11] turned out to be 22. The CC50 at 24 h was 43 µM in [6] and 65 µM in data set [7]. The MIC with Staphylococcus aureus worked out at 3 µM (≈ 4.13 µg/mL); in data set [8], 2 µM (≈ 2.75 µg/mL).
Regarding `C[C@H](c1ccccc1)N(CC(N)=O)C(=O)CN(C(=O)CN(CCCCN)C(=O)CN(C(=O)CN(C(=O)CN(CCCCN)C(=O)CN(C(=O)CN(C(=O)CNCCCCN)[C@H](C)c1ccccc1)[C@@H](C)c1ccccc1)[C@H](C)c1ccccc1)[C@@H](C)c1ccccc1)[C@H](C)c1ccccc1` (stereo in doubt), the selectivity ratio in data set [1] was determined as 50; in [2], 1; in [3] it was 1; in [4], 8; in data set [5], 8; in [9], 50. The selectivity ratio in data set [10] and in [11] was 50 in each case. Also, the MIC is greater than 100 µM in the data set on Pseudomonas aeruginosa and 2 µM (≈ 2.74 µg/mL) against Staphylococcus aureus. Besides, the CC50 at 24 h in data set [6] and in data set [7] was greater than 100 µM in each case.
